Reference: ChEMBL document CHEMBL1134439, “Radioiodinated styrylbenzenes and thioflavins as probes for amyloid aggregates” (J Med Chem, 2001)
Several values for one entry are separate records, joined by “and”; a condition that tells them apart may be missing. Equal values may be shown once.

Experiments:
Mus musculus [1] = assay: Biodistribution was measured in mice spleen 30 minutes after intravenous injection of [125I]-labeled styrylbenzene.; assay type: ADME, organism-based; details: in vivo, 0.5 h
Outline: (§1)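 ICR mice (2-3 months old, 20-30 g) under ether anesthesia; 0.15 mL saline containing 5-10 µCi ¹²⁵I tracer injected into tail vein. Sacrifice by cardiac excision at set times; organs removed, weighed, γ-counted. Expressed as % dose per organ versus diluted aliquots of injectate. Mean of three or four mice ± SD.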

Mus musculus [2] = assay: Biodistribution was measured in mice lung 30 minutes after intravenous injection of [125I]-labeled styrylbenzene.; assay type: ADME, organism-based; details: in vivo, 0.5 h
Outline: (§2)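 ICR mice (2-3 months old, 20-30 g) under ether anesthesia received 5-10 µCi ¹²⁵I tracer in 0.15 mL saline by tail-vein injection. Animals were killed by cardiac excision at set times post-injection. Organs were removed, weighed and γ-counted. Values are % dose per organ against diluted injectate aliquots, taking blood and muscle as 7% and 40% of body weight. Mean of 3-4 mice ± SD.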

Mus musculus [3] = assay: Biodistribution was measured in mice heart 5 minutes after intravenous injection of [125I]-labeled styrylbenzene.; assay type: ADME, organism-based; details: in vivo; outline: as §2
Mus musculus [4] = assay: Biodistribution was measured in mice muscle 60 minutes after intravenous injection of [125I]-labeled styrylbenzene.; assay type: ADME, organism-based, Muscle tissue; details: in vivo, 1 h; outline: as §2
Mus musculus [5] = assay: Biodistribution was measured in mice brain 30 minutes after intravenous injection of [125I]-labeled styrylbenzene; assay type: ADME, organism-based; details: in vivo, 0.5 h; outline: as §2
Mus musculus [6] = assay: Biodistribution was measured in mice lung 5 minutes after intravenous injection of [125I]-labeled styrylbenzene.; assay type: ADME, organism-based; details: in vivo; outline: as §2
Mus musculus [7] = assay: Biodistribution was measured in mice heart 60 minutes after intravenous injection of [125I]-labeled styrylbenzene.; assay type: ADME, organism-based; details: in vivo, 1 h; outline: as §2
Mus musculus [8] = assay: Biodistribution was measured in mice muscle 30 minutes after intravenous injection of [125I]-labeled styrylbenzene.; assay type: ADME, organism-based, Muscle tissue; details: in vivo, 0.5 h; outline: as §2
Mus musculus [9] = assay: Biodistribution was measured in mice blood 5 minutes after intravenous injection of [125I]-labeled styrylbenzene.; assay type: ADME, organism-based; details: in vivo; outline: as §2
Mus musculus [10] = assay: Biodistribution was measured in mice liver 30 minutes after intravenous injection of [125I]-labeled styrylbenzene.; assay type: ADME, organism-based; details: in vivo, 0.5 h; outline: as §2
Mus musculus [11] = assay: Biodistribution was measured in mice skin 60 minutes after intravenous injection of [125I]-labeled styrylbenzene.; assay type: ADME, organism-based, Zone of skin; details: in vivo, 1 h; outline: as §2
Mus musculus [12] = assay: Biodistribution was measured in mice muscle 5 minutes after intravenous injection of [125I]-labeled styrylbenzene.; assay type: ADME, organism-based, Muscle tissue; details: in vivo; outline: as §2
Mus musculus [13] = assay: Biodistribution was measured in mice brain 60 minutes after intravenous injection of [125I]-labeled styrylbenzene; assay type: ADME, organism-based; details: in vivo, 1 h; outline: as §2
Mus musculus [14] = assay: Biodistribution was measured in mice skin 5 minutes after intravenous injection of [125I]-labeled styrylbenzene.; assay type: ADME, organism-based, Zone of skin; details: in vivo; outline: as §2
Mus musculus [15] = assay: Biodistribution was measured in mice skin 30 minutes after intravenous injection of [125I]-labeled styrylbenzene.; assay type: ADME, organism-based, Zone of skin; details: in vivo, 0.5 h; outline: as §2
Mus musculus [16] = assay: Biodistribution was measured in mice kidney 5 minutes after intravenous injection of [125I]-labeled styrylbenzene.; assay type: ADME, organism-based; details: in vivo; outline: as §2
Mus musculus [17] = assay: Biodistribution was measured in mice blood 60 minutes after intravenous injection of [125I]-labeled styrylbenzene.; assay type: ADME, organism-based; details: in vivo, 1 h; outline: as §2
Mus musculus [18] = assay: Biodistribution was measured in mice kidney 60 minutes after intravenous injection of [125I]-labeled styrylbenzene.; assay type: ADME, organism-based; details: in vivo, 1 h; outline: as §2
Mus musculus [19] = assay: Biodistribution was measured in mice heart 30 minutes after intravenous injection of [125I]-labeled styrylbenzene.; assay type: ADME, organism-based; details: in vivo, 0.5 h; outline: as §2
Mus musculus [20] = assay: Biodistribution was measured in mice spleen 60 minutes after intravenous injection of [125I]-labeled styrylbenzene.; assay type: ADME, organism-based; details: in vivo, 1 h; outline: as §1
Mus musculus [21] = assay: Biodistribution was measured in mice blood 30 minutes after intravenous injection of [125I]-labeled styrylbenzene.; assay type: ADME, organism-based; details: in vivo, 0.5 h; outline: as §2
Mus musculus [22] = assay: Biodistribution was measured in mice lung 60 minutes after intravenous injection of [125I]-labeled styrylbenzene.; assay type: ADME, organism-based; details: in vivo, 1 h; outline: as §2
Mus musculus [23] = assay: Biodistribution was measured in mice brain 5 minutes after intravenous injection of [125I]-labeled styrylbenzene; assay type: ADME, organism-based; details: in vivo; outline: as §2
Mus musculus [24] = assay: Biodistribution was measured in mice kidney 30 minutes after intravenous injection of [125I]-labeled styrylbenzene.; assay type: ADME, organism-based; details: in vivo, 0.5 h; outline: as §2
Mus musculus [25] = assay: Biodistribution was measured in mice liver 60 minutes after intravenous injection of [125I]-labeled styrylbenzene.; assay type: ADME, organism-based; details: in vivo, 1 h; outline: as §2
[26] = target: T1, Amyloid-beta precursor protein (Homo sapiens, UniProt P05067); assay: Inhibition constant for amyloid beta compared to [125I]TZDM
T1 sequence (P05067 whole entry): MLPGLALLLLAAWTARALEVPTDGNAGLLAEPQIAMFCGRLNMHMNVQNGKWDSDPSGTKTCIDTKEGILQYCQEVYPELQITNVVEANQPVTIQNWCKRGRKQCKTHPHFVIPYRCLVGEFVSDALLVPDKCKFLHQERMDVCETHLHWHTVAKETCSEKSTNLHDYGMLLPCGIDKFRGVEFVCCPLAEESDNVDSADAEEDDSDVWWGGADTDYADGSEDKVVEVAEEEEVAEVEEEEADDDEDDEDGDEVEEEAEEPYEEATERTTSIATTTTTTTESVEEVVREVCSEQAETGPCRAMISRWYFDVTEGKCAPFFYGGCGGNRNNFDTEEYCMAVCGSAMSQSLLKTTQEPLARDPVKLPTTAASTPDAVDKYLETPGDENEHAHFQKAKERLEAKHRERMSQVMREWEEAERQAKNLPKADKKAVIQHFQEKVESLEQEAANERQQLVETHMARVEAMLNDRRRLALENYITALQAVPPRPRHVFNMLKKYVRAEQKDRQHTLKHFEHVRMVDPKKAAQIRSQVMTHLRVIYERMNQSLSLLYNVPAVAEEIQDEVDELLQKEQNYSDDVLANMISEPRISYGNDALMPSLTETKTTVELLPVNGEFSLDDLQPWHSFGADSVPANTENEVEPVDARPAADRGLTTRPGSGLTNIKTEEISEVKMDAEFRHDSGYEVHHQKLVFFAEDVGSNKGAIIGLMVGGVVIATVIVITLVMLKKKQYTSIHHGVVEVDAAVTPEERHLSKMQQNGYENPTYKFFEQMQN
Outline: (§3)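 Aβ(1-40) or Aβ(1-42) aggregated at 0.5 or 0.25 mg/mL respectively in pH 7.4 buffer (10 mM sodium phosphate, 1 mM EDTA), 37 °C, 36-42 h with shaking. Competition against ¹²⁵I radioligand with fibrils 10-50 nM (final), 10% EtOH, 1 mL. Incubation 3 h room temperature. Bound ligand collected by GF/B filtration, γ-counted. Ki by nonlinear regression. Mean ± SEM, three experiments in duplicate.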

Mus musculus [27] = assay: Biodistribution was measured in mice liver 5 minutes after intravenous injection of [125I]-labeled styrylbenzene.; assay type: ADME, organism-based; details: in vivo; outline: as §2
[28] = target: T1, Amyloid-beta precursor protein; assay: Inhibition constant for aggregates of amyloid beta compared to [125I]IMSB; outline: as §3
Mus musculus [29] = assay: Biodistribution was measured in mice spleen 5 minutes after intravenous injection of [125I]-labeled styrylbenzene.; assay type: ADME, organism-based; details: in vivo; outline: as §1

## COc1ccc(/C=C/c2ccc(/C=C/c3ccc(OC)c(C(=O)O)c3)c(I)c2)cc1C(=O)O
Mus musculus [1]
  Dose/organ: 0.07%
Mus musculus [2]
  Dose/organ: 0.31%
Mus musculus [3]
  Dose/organ: 0.43%
Mus musculus [4]
  Dose/organ: 1.3%
Mus musculus [5]
  Dose/organ: 0.03%
Mus musculus [6]
  Dose/organ: 0.89%
Mus musculus [7]
  Dose/organ: 0.12%
Mus musculus [8]
  Dose/organ: 1.82%
Mus musculus [9]
  Dose/organ: 22.52%
Mus musculus [10]
  Dose/organ: 24.47%
Mus musculus [11]
  Dose/organ: 1.02%
Mus musculus [12]
  Dose/organ: 3.16%
Mus musculus [13]
  Dose/organ: 0.02%
Mus musculus [14]
  Dose/organ: 1.56%
Mus musculus [15]
  Dose/organ: 1.44%
Mus musculus [16]
  Dose/organ: 1.31%
Mus musculus [17]
  Dose/organ: 2.17%
Mus musculus [18]
  Dose/organ: 0.23%
Mus musculus [19]
  Dose/organ: 0.18%
Mus musculus [20]
  Dose/organ: 0.03%
Mus musculus [21]
  Dose/organ: 5.19%
Mus musculus [22]
  Dose/organ: 0.16%
Mus musculus [23]
  Dose/organ: 0.14%
Mus musculus [24]
  Dose/organ: 0.46%
Mus musculus [25]
  Dose/organ: 6.14%
[26]
  Ki: > 1000 nM
Mus musculus [27]
  Dose/organ: 47.85%
[28]
  Ki: 0.17 nM and 0.8 nM
Mus musculus [29]
  Dose/organ: 0.17%
